Measured values taken from ChEMBL document CHEMBL1140839, “Carbamate-appended N-alkylsulfonamides as inhibitors of gamma-secretase” (Bioorg Med Chem Lett, 2008).
The source made the active and inactive calls. No cut-off for these calls is given here.

How the values were obtained:
[1] = molecular target: Gamma-secretase; experiment: Inhibition of gamma secretase in human H4 cells assessed as reduction in amyloid beta40 level by ELISA; format: cell-based
Outline: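 Cells were plated and allowed to attach, then the medium was replaced with Ultraculture containing compound at 1% final DMSO. After overnight incubation, Aβ40 in the conditioned medium was measured by sandwich ELISA (C-terminal Aβ40-specific capture antibody, HRP-labelled N-terminal Aβ antibody for detection). IC50 values are means of two experiments, each with 12 concentrations; intra-assay variance was <10%.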

[2] = system: Mus musculus; experiment: Reduction in amyloid beta level in Tg2576 mouse brain at 200 umol/kg, po after 3 hrs; format: functional; set-up: scale not given: the % may be the effect or the level left
Outline: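 Tg2576 (βAPP-Swedish) transgenic mice received one oral dose of 200 μmol/kg. Brain Aβ was measured 3 h later and expressed as % reduction.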

[3] = Drug level in Tg2576 mouse brain at 200 umol/kg, po after 3 hrs; format: ADME, organism-based; conditions: read-out: Drug uptake
Outline: (§1)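 Tg2576 (βAPP-Swedish) transgenic mice received one oral dose of 200 μmol/kg. Plasma and brain drug concentrations (nM) were measured 3 h after dosing and reported as mean ± error.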

[4] = Drug level in Tg2576 mouse plasma at 200 umol/kg, po after 3 hrs; format: ADME, organism-based; conditions: read-out: Drug uptake; outline: as §1

SMILES	IC50 [1] [nM]	other results
CC(C)N(CCCn1ccnc1)C(=O)OC[C@@H](C)N(c1cc(Cl)ccc1CO)S(=O)(=O)c1ccc(Cl)cc1	19	
C[C@H](CCCN(C)S(C)(=O)=O)N(c1cc(Cl)ccc1CO)S(=O)(=O)c1ccc(Cl)cc1		Activity [2]: 27%
C[C@H](COC(=O)N(CCCn1ccnc1)CC1CC1)N(c1cc(Cl)ccc1CO)S(=O)(=O)c1ccc(Cl)cc1	0.06	Activity [2]: inactive; concentration at 3 h [3]: 0.859 µM; concentration at 3 h [4]: 6.83 µM
CCNC(=O)OC[C@@H](C)N(c1cc(Cl)ccc1CO)S(=O)(=O)c1ccc(Cl)cc1	10	
C[C@H](CCCn1cnnn1)N(c1cc(Cl)ccc1CO)S(=O)(=O)c1ccc(Cl)cc1		Activity [2]: 41%
CC(C)NC(=O)OC[C@@H](C)N(c1cc(Cl)ccc1CO)S(=O)(=O)c1ccc(Cl)cc1	12	
C[C@H](COC(=O)NCCCn1ccnc1)N(c1cc(F)ccc1F)S(=O)(=O)c1ccc(Cl)cc1	1.2	
C[C@H](COC(=O)NCCCn1ccnc1)N(c1cc(Cl)ccc1Cl)S(=O)(=O)c1ccc(Cl)cc1	0.41	
C[C@H](CCOC(=O)NCCn1ccnc1)N(c1cc(Cl)ccc1CO)S(=O)(=O)c1ccc(Cl)cc1	4	
CCN(CCCn1ccnc1)C(=O)OC[C@@H](C)N(c1cc(Cl)ccc1CO)S(=O)(=O)c1ccc(Cl)cc1	0.06	Activity [2]: 15%; concentration at 3 h [3]: 0.227 µM; concentration at 3 h [4]: 0.73 µM
C[C@H](COC(=O)NCCCn1ccnc1)N(c1cc(Cl)ccc1F)S(=O)(=O)c1ccc(Cl)cc1	0.66	
CNC(=O)OC[C@@H](C)N(c1cc(Cl)ccc1CO)S(=O)(=O)c1ccc(Cl)cc1	15	

Now from value to compound, other results behind:

IC50 [1] [nM]	SMILES	other results
2.3	C[C@H](COC(=O)NCCCn1ccnc1)N(c1cc(Cl)ccc1CO)S(=O)(=O)c1ccc(Cl)cc1	
2.1	C[C@H](COC(=O)NCCCn1ncnn1)N(c1cc(Cl)ccc1CO)S(=O)(=O)c1ccc(Cl)cc1	
18	CCN(CC)C(=O)OC[C@@H](C)N(c1cc(Cl)ccc1CO)S(=O)(=O)c1ccc(Cl)cc1	
0.48	C[C@H](COC(=O)N(C)CCCn1ccnc1)N(c1cc(Cl)ccc1Cl)S(=O)(=O)c1ccc(Cl)cc1	
0.93	C[C@H](COC(=O)NCCn1ccnc1)N(c1cc(Cl)ccc1CO)S(=O)(=O)c1ccc(Cl)cc1	
7.7	C[C@H](CCOC(=O)NCCCn1ccnc1)N(c1cc(Cl)ccc1CO)S(=O)(=O)c1ccc(Cl)cc1	
12	C[C@H](COC(=O)NC(C)(C)C)N(c1cc(Cl)ccc1CO)S(=O)(=O)c1ccc(Cl)cc1	
1.8	C[C@H](COC(=O)N1CCCC1)N(c1cc(Cl)ccc1CO)S(=O)(=O)c1ccc(Cl)cc1	
15	CCC(C)NC(=O)OC[C@@H](C)N(c1cc(Cl)ccc1CO)S(=O)(=O)c1ccc(Cl)cc1 (stereo partly drawn)	
0.27	CCN(CCCn1ccnc1)C(=O)OC[C@@H](C)N(c1cc(Cl)ccc1Cl)S(=O)(=O)c1ccc(Cl)cc1	Activity [2]: 50%; concentration at 3 h [3]: 41.2 µM; concentration at 3 h [4]: 98.9 µM
10	CCCNC(=O)OC[C@@H](C)N(c1cc(Cl)ccc1CO)S(=O)(=O)c1ccc(Cl)cc1	
5.6	C[C@H](COC(=O)NC1CCCCC1)N(c1cc(Cl)ccc1CO)S(=O)(=O)c1ccc(Cl)cc1	
